Reference: ChEMBL document CHEMBL1122836, “Angiotensin converting enzyme inhibitors: structure-activity profile of 1-benzazepin-2-one derivatives” (J Med Chem, 1985)

Legend:
[1] = biological target: Angiotensin-converting enzyme (Homo sapiens, UniProt P12821); assay: (§1) In vitro inhibitory activity against Angiotensin I converting enzyme
Rattus norvegicus [2] = assay: Maximal changes in blood pressure recorded during the 4 day test period in spontaneous hypertensive rats, at 3 mg/kg peroral dose; assay type: functional; settings: route oral
How it was run: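 Spontaneously hypertensive rats dosed orally with test compound. Blood pressure was recorded over a 4-day test period. The value is the maximal change in blood pressure seen in that period, given in mm with the oral dose (mg/kg) in brackets.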

[3] = biological target: T1, Angiotensin-converting enzyme (Rattus norvegicus, UniProt P47820); assay: as §1
T1 sequence (P47820 whole entry): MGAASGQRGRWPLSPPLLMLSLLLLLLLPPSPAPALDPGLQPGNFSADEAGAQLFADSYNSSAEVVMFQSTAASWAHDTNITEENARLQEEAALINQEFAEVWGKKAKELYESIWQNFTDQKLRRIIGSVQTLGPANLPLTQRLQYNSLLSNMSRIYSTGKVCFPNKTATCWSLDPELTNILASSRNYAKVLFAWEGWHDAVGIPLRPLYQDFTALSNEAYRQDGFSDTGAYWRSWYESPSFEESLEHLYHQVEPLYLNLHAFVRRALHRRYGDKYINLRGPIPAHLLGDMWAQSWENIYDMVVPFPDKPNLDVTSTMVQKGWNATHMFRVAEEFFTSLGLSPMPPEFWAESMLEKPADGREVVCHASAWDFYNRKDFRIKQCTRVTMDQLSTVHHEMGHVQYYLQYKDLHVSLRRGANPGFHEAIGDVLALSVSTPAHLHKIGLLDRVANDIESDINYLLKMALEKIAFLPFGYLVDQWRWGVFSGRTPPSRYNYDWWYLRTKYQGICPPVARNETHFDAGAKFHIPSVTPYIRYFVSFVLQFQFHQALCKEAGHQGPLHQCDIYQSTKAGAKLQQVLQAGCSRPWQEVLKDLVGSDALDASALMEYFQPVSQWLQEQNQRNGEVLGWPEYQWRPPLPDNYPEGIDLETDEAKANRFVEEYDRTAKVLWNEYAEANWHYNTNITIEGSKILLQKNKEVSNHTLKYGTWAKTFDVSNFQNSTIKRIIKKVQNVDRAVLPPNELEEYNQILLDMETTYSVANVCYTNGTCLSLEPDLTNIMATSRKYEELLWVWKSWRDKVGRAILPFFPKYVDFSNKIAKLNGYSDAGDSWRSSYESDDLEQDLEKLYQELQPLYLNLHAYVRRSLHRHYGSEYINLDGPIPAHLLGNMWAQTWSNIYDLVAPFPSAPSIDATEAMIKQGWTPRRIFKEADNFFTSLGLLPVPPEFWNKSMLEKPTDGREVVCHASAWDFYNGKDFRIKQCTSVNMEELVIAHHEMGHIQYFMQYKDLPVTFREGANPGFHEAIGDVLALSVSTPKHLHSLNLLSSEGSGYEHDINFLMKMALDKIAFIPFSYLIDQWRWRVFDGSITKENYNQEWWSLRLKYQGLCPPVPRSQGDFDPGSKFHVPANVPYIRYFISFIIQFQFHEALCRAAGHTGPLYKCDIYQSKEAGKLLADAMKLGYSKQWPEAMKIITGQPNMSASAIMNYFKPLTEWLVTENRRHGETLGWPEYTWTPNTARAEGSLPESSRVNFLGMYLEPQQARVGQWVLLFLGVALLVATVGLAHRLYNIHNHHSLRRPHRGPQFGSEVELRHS

Rattus norvegicus [4] = assay: In vivo inhibitory activity against Angiotensin I pressor response in normotensive rats after peroral administration; assay type: functional; settings: po, read-out: ID50 (the source's name)
Canis familiaris [5] = assay: In vivo inhibitory activity against Angiotensin I pressor response in normotensive dog after peroral administration, ecperiment 2; assay type: functional; settings: Canis lupus familiaris, po; read-out: ID50 (the source's name)
Canis familiaris [6] = assay: In vivo inhibitory activity against Angiotensin I pressor response in normotensive dog after peroral administration, experiment 1; assay type: functional; settings: Canis lupus familiaris, po; read-out: ID50 (the source's name)
Rattus norvegicus [7] = assay: Maximal changes in blood pressure recorded during the 4 day test period in spontaneous hypertensive rats, at 1 mg/kg peroral dose; assay type: functional; settings: route oral
Rattus norvegicus [8] = assay: In vivo inhibitory activity against Angiotensin I pressor response in normotensive rats by peroral administration, experiment 2; assay type: functional; settings: po, read-out: ID50 (the source's name)
Rattus norvegicus [9] = assay: Maximal changes in blood pressure recorded during the 4 day test period in spontaneous hypertensive rats, at 30 mg/kg peroral dose; assay type: functional; settings: route oral
How it was run: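 Spontaneously hypertensive rats dosed orally and blood pressure recorded over a 4-day test period. Readout is the maximal change in blood pressure (mm) with the oral dose noted; pressure also followed at 24 h after dosing.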

Canis familiaris [10] = assay: In vivo inhibitory activity against Angiotensin I pressor response in normotensive dog after peroral administration; assay type: functional; settings: Canis lupus familiaris, po; read-out: ID50 (the source's name)

Sequence of Angiotensin-converting enzyme (Homo sapiens, UniProt P12821) (P12821 whole entry): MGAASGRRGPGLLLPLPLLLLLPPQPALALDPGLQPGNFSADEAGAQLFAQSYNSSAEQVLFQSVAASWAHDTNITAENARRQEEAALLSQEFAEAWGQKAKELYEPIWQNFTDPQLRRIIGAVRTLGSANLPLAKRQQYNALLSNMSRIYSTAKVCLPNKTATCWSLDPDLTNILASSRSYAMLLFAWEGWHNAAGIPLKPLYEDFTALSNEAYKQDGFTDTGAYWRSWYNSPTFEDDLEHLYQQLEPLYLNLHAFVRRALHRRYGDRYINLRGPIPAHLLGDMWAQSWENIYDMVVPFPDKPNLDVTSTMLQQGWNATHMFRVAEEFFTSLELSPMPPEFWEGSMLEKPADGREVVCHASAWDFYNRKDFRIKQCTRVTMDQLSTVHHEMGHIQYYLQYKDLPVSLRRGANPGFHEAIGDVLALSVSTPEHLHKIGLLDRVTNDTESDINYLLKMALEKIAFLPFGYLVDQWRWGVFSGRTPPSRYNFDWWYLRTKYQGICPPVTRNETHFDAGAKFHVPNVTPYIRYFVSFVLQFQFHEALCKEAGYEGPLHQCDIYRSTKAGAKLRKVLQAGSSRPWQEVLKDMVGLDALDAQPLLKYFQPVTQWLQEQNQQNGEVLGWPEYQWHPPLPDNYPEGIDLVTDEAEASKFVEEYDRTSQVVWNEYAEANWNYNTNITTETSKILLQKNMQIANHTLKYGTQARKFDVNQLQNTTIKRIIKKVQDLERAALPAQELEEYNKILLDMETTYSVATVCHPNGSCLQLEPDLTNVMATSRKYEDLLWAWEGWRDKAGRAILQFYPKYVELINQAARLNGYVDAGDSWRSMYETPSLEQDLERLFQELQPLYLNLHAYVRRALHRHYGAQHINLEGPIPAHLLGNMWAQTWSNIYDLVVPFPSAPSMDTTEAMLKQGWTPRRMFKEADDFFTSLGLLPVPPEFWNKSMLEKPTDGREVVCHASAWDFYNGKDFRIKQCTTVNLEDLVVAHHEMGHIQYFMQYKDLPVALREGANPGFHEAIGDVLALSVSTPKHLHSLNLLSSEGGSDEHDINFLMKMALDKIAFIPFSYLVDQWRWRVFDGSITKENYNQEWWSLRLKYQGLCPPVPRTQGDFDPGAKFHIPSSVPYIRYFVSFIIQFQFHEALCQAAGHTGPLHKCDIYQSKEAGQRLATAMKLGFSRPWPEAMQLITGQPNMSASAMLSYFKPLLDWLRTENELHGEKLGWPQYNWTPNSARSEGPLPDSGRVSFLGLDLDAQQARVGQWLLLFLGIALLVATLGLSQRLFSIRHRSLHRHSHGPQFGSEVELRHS

IC50 [1] | SMILES | further results
7 nM | O=C(O)CN1C(=O)[C@@H](N[C@@H](CSCCc2ccccc2)C(=O)O)CCc2ccccc21 | 
5 nM | CCCC[C@H](N[C@H]1CCc2ccccc2N(CC(=O)O)C1=O)C(=O)O | 
2600 nM | CCCC[C@H](N[C@H]1CCc2ccccc2N(CC(=O)O)C1=O)C(=O)OCC | 
4 nM | CC(C)(C)OC(=O)NCCCC[C@H](N[C@H]1CCc2ccccc2N(CC(=O)O)C1=O)C(=O)O | 
2.9 nM | O=C(O)CN1C(=O)[C@@H](N[C@@H](CSCc2ccccc2)C(=O)O)CCc2ccccc21 | 
 | CCOC(=O)[C@H](CCc1ccccc1)N[C@H]1CCc2ccccc2N(CC(=O)O)C1=O [BENAZEPRIL] | Delta blood pressure (Rattus norvegicus [2]): 50 mmHg; IC50 [3]: 1.7 nM; ED50 (Rattus norvegicus [4]): 0.1 mg/kg
4 nM | O=C(O)CN1C(=O)[C@@H](N[C@@H](CSc2ccccc2)C(=O)O)CCc2ccccc21 | 
40 nM | CCOC(=O)[C@H](CCCCN)N[C@H]1CCc2ccccc2N(CC(=O)O)C1=O | 
45 nM | CC(C)C[C@H](N[C@H]1CCc2ccccc2N(CC(=O)O)C1=O)C(=O)O | 
13 nM | O=C(O)CN1C(=O)[C@@H](N[C@@H](Cc2c[nH]c3ccccc23)C(=O)O)CCc2ccccc21 | 
13 nM | O=C(O)CN1C(=O)[C@@H](N[C@@H](CCCCNC(=O)OCc2ccccc2)C(=O)O)CCc2ccccc21 | 
10 nM | O=C(O)CN1C(=O)[C@@H](N[C@@H](COCc2ccccc2)C(=O)O)CCc2ccccc21 | 
8.5 nM | O=C(O)CN1C(=O)[C@@H](N[C@@H](Cc2ccccc2)C(=O)O)CCc2ccccc21 | 
 | CCOC(=O)[C@H](CCc1ccccc1)N[C@@H](C)C(=O)N1CCC[C@H]1C(=O)O | Delta blood pressure (Rattus norvegicus [2]): -54 mmHg; ED50 (Canis familiaris [5]): 0.096 mg/kg; ED50 (Canis familiaris [6]): 0.15 mg/kg; Delta blood pressure (Rattus norvegicus [7]): -35 mmHg; ED50 (Rattus norvegicus [8]): 0.28 mg/kg; ED50 (Rattus norvegicus [4]): 0.14 mg/kg
7 nM | NCCCC[C@H](N[C@H]1CCc2ccccc2N(CC(=O)O)C1=O)C(=O)O [LIBENZAPRIL] | Delta blood pressure (Rattus norvegicus [9]): -69 mmHg; ED50 (Rattus norvegicus [4]): 1.7 mg/kg; ED50 (Canis familiaris [10]): 0.07 mg/kg
15 nM | CCOC(=O)[C@H](CCCCNC(=O)OCc1ccccc1)N[C@H]1CCc2ccccc2N(CC(=O)O)C1=O | 
6.5 nM | CSCC[C@H](N[C@H]1CCc2ccccc2N(CC(=O)O)C1=O)C(=O)O | 
6 nM | CCC[C@H](N[C@H]1CCc2ccccc2N(CC(=O)O)C1=O)C(=O)O | 
540 nM | CCOC(=O)[C@H](Cc1c[nH]c2ccccc12)N[C@H]1CCc2ccccc2N(CC(=O)O)C1=O | 
1000 nM | COC(=O)[C@H](CC(C)C)N[C@H]1CCc2ccccc2N(CC(=O)O)C1=O | 
